Data set [1] can be described thus: Antiepileptic activity in male CF1 mice 4 hr after oral administration measured in maximum electroshock seizure(MES) test at a dose of 50 mg/kg (no. of animals treated /protected); activity value is 2/4. The format is functional, Mus musculus.
Data set [2] is described as follows: Antiepileptic activity in male CF1 mice 4 hr after administration measured in neurological toxicity (Tox) test at a dose of 100 mg/kg; activity value is 0/4. Type of data set: functional, Mus musculus.
Data set [3] in a line: Dose producing neurotoxic effects in 50% of the CF1 mice after intraperitoneal administration. The format is ADME. Conditions: CF1, mouse, in vivo, ip. In short, it runs like this: (§1)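 Phase II quantification in CF1 male mice (ca. 24–34 g), dosing ip or po in 0.5% methylcellulose suspension. ED50 is protection from tonic hind limb extension in MES. TD50 is rotorod neurotoxicity. Both were read at time of peak effect and derived by Litchfield–Wilcoxon with 95% confidence limits.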

Data set [4] is described as follows: Antiepileptic activity in male CF1 mice 0.5 hr after oral administration measured in neurological toxicity (Tox) test at a dose of 50 mg/kg (no. of animals treated /protected); activity value is 0/4. Type of data set: functional, Mus musculus.
A short description of data set [5]: Dose elevating electroshock induced seizure by 20% in CF1 mice after ip administration. The format is functional, Mus musculus. In short, it runs like this: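 In CF1 male mice (ca. 24–34 g), compound was given ip in 0.5% methylcellulose. The current giving hind limb extension in 50% of mice was found by the up-and-down method, with 15–25 mice per group and a vehicle control group run with each experimental group. At least three doses were tested. The dose raising threshold current by 20% was taken from a plot of dose against % threshold increase.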

A short description of data set [6]: Antiepileptic activity in male CF1 mice 0.25 hr after oral administration measured in maximum electroshock seizure(MES) test at a dose of 50 mg/kg (no. of animals treated /protected); activity value is 2/4. The format is functional, Mus musculus.
The nature of data set [7]: Antiepileptic activity in male CF1 mice 0.5 hr after oral administration measured in maximum electroshock seizure(MES) test at a dose of 50 mg/kg (no. of animals treated /protected); activity value is 4/4. The format is functional, Mus musculus.
A short description of data set [8]: Dose protecting 50% of the mice from tonic hind limb extension at the time of […] after ip administration. Type of data set: functional. Conditions: Mus musculus, Hindlimb. The procedure, abridged: as §1
A short description of data set [9]: Antiepileptic activity in male CF1 mice 0.25 hr after oral administration measured in neurological toxicity (Tox) test at a dose of 50 mg/kg (no. of animals treated /protected); activity value is 0/4. Type of data set: functional, Mus musculus.
Data set [10] is described as follows: Antiepileptic activity in male CF1 mice 30 min after administration measured in neurological toxicity (Tox) test at a dose of 100 mg/kg (no. of animals treated /protected); activity value is 0/8. Type of data set: functional, Mus musculus.
For data set [11], the system named is Rattus norvegicus. Description: Per oral dose (60 mg/Kg) reducing rat corneal kindling 0.5 hr after administration. Type of data set: functional. In short, it runs like this:
(§2)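 Sprague-Dawley rats (85–95 g initial) were kindled with 4 s, 8 mA corneal stimulations (butacaine anesthesia) to 10 consecutive stage 5 seizures. After a vehicle shock and a 2-day shock-free period, test drug was given ip or po and a single shock applied at time of peak effect. Seizures were scored on a modified Racine 0–5 scale. ED50 is the dose reducing severity by 50% (Litchfield–Wilcoxon).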

Data set [12] can be described thus: Dose showing neurotoxicity in 50% of the at the time of peak neurotoxic effect in CF1 MICE after po administration. The format is toxicity, organism-based. Conditions: CF1, mouse, in vivo. The procedure, abridged: as §1
Data set [13] can be described thus: Antiepileptic activity in male CF1 mice 4 hr after oral administration measured in neurological toxicity (Tox) test at a dose of 50 mg/kg (no. of animals treated /protected); activity value is 0/4. The format is functional, Mus musculus.
Data set [14] is described as follows: Protective index was measured as TD50/MES ED50 in mice on po administration. Type of data set: ADME, organism-based. Conditions: mouse, in vivo, read-out: PI. The procedure, abridged: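 Male CF1 mice (ca. 24–34 g) dosed orally with 0.5% methylcellulose suspension. MES ED50 (protection of 50% from tonic hind limb extension) and rotorod TD50, each determined at time of peak effect by Litchfield and Wilcoxon. PI = TD50/MES ED50.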

Data set [15] relates to Rattus norvegicus. Description: Per oral dose (75 mg/Kg) reducing rat corneal kindling 0.5 hr after administration. Type of data set: functional. In short, it runs like this:
as §2

Data set [16] is described as follows: Time of peak neurotoxic effect in CF1 MICE after ip administration. The format is ADME, organism-based. Conditions: mouse, in vivo. The procedure, abridged: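 Male CF1 mice (ca. 24–34 g), compound ip in 0.5% methylcellulose suspension; neurological deficit assessed by rotorod test, time (h) of peak neurotoxic effect recorded for TD50 determination.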
Data set [17] is described as follows: Antiepileptic activity in male CF1 mice 30 min after administration measured in neurological toxicity (Tox) test at a dose of 300 mg/kg (no. of animals treated /protected); activity value is 3/4. Type of data set: functional, Mus musculus.
Data set [18] in a line: Antiepileptic activity in male CF1 mice 30 min after administration measured in maximum electroshock seizure(MES) test at a dose of 100 mg/kg (no. of animals treated /protected); activity value is 3/3. The format is functional, Mus musculus.
The test system of data set [19] is Rattus norvegicus. Put plainly: Average seizure score for the rat cornea 0.5 hr after peroral administration of 30 mg/kg of compound. Type of data set: functional. Conditions: route oral. In short, it runs like this:
as §2

The nature of data set [20]: Antiepileptic activity in male CF1 mice 4 hr after oral administration measured in maximum electroshock seizure(MES) test at a dose of 10 mg/kg (no. of animals treated /protected); activity value is 3/4. The format is functional, Mus musculus.
Data set [21] in a line: Antiepileptic activity in male CF1 mice 30 min after administration measured in neurological toxicity (Tox) test at a dose of 100 mg/kg (no. of animals treated /protected); activity value is 1/8. The format is functional, Mus musculus.
Data set [22] relates to Rattus norvegicus. Description: Per oral dose (40 mg/Kg) reducing rat corneal kindling 0.5 hr after administration. Type of data set: functional. In short, it runs like this: as §2
A short description of data set [23]: Antiepileptic activity in male CF1 mice 0.50 hours after oral administration measured in neurological toxicity (Tox) test at a dose of 6 mg/kg (no. of animals treated /protected); activity value is 0/4. The format is functional, Mus musculus.
Data set [24] can be described thus: Antiepileptic activity in male CF1 mice 0.5 hr after oral administration measured in maximum electroshock seizure(MES) test at a dose of 6 mg/kg (no. of animals treated /protected); activity value is 3/4. The format is functional, Mus musculus.
The nature of data set [25]: Antiepileptic activity in male CF1 mice 1 hr after oral administration measured in maximum electroshock seizure(MES) test at a dose of 6 mg/kg (no. of animals treated /protected); activity value is 2/4. Type of data set: functional, Mus musculus.
Data set [26] in a line: Antiepileptic activity in male CF1 mice 0.5 hr after oral administration measured in maximum electroshock seizure(MES) test at a dose of 10 mg/kg (no. of animals treated /protected); activity value is 4/4. The format is functional, Mus musculus.
Data set [27] can be described thus: Antiepileptic activity in male CF1 mice 30 min after administration measured in neurological toxicity (Tox) test at a dose of 300 mg/kg (no. of animals treated /protected); activity value is 4/4. The format is functional, Mus musculus.
The nature of data set [28]: Antiepileptic activity in male CF1 mice 1 hr after oral administration measured in neurological toxicity (Tox) test at a dose of 10 mg/kg (no. of animals treated /protected); activity value is 0/4. Type of data set: functional, Mus musculus.
The subject of data set [29] is Rattus norvegicus. Put plainly: Per oral dose (30 mg/Kg) reducing rat corneal kindling 0.5 hr after administration. The format is functional. The procedure, abridged: as §2
The subject of data set [30] is Rattus norvegicus. Description: Average seizure score for the rat cornea 0.5 hr after peroral administration of 40 mg/kg of compound. Type of data set: functional. The note with it: route oral. In short, it runs like this:
as §2

From ChEMBL document CHEMBL1125497, “Synthesis and anticonvulsant activity of enaminones” (J Med Chem, 1992) come the findings set out here.

Take `COC(=O)C1C(=O)C=C(NCc2ccccc2)CC1C` (stereo not given): the Activity in data set [1] was found to be 2; in data set [2], 0; in data set [4], 0; in [6] it was 2; in data set [7], 4; in [9], 0. Besides, the Activity is on record as 0 in [10], 0 in data set [13] and 3 in [17]. Also, the TD50 in data set [3] and in data set [12] was > 500 mg/kg each time. The same molecule showed a Dose in data set [5] of 13 mg/kg. This molecule showed an ED50 in data set [8] of 42 mg/kg. Besides, the Reduction is 40% in the data set on Rattus norvegicus [11] and 47% in the data set on Rattus norvegicus [15]. For the same molecule, the selectivity ratio in data set [14] was > 3.1. The molecule also had a TPE in data set [16] of 0.25 h.

With `COC(=O)C1C(=O)C=C(Nc2ccc(Cl)cc2)CC1C` (stereo not given), the Activity is on record as 3 in [18]; 3 in [20]; 1 in [21]; 0 in data set [23]; 3 in data set [24]; 2 in [25]. Moreover, the Activity in data set [26] was 4; in data set [27] it was 4; in [28], 0. In addition, the Average seizure score is 3 in the data set with Rattus norvegicus [19] and 2.6 in the data set on Rattus norvegicus [30]. For the same molecule, the Reduction in the data set on Rattus norvegicus [22] came out at 49%; with Rattus norvegicus [29], 40%.
